Molecules are shown by their SMILES. “Also recorded” adds a separate entry of the source.

Data on 6 compounds can be found in publication PMC11881275 (Malaria Journal, 2025).

Data set [1] is described as follows: Cytotoxic activity via the MTT method. The conditions noted are these: human, HepG2 cells. It is filed as cell-based, human. Background: Tetrazolium assays rely on reduction of a dye to a coloured formazan, in cell work by metabolically active cells.
Data set [2] has as its system human hepatocellular carcinoma cell line (HepG2). The data set can be described thus: Cytotoxic activity via the MTT method. The data set is classed as cell-based. The conditions noted are these: highest concentration tested 500 µM.
For data set [3] the following is noted: in silico predictions ref 77; cited from earlier work.
The next data set has as its system P. falciparum W2 clone. Nature of the data set: In vitro antimalarial activity via the SYBR Green I assay. The data set is classed as cell-based, Plasmodium falciparum. The essentials: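 Sorbitol-synchronized parasites in human O+ erythrocytes (0.5% parasitaemia, 2% haematocrit) received twofold dilutions of test compound, 1.56–200 µM final, in triplicate; artemisinin 170 nM was the control. Incubation was 72 h at 37 °C under 5% CO2/5% O2/90% N2. Cells were lysed in Tris/EDTA/saponin/Triton buffer with SYBR Green I, 30 min at 24 °C in the dark; ex 485/em 590 nm, uninfected-RBC blank subtracted. SI = HepG2 CC50 (MTT, 72 h) ÷ IC50.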

Data set [4] concerns P. falciparum NF54 gametocytes (stages IV, V). Nature of the data set: Exflagellation-blocking bioassay. The data set is classed as cell-based, Plasmodium falciparum. The note with it: 1 µM; ≥ 75% high, 25 to 75% average, below 25% inactive. The essentials:
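Stage IV–V gametocytes were first checked for exflagellation (≥30 exflagellating microgametocytes per 1000 RBC). They were then exposed for 48 h to test compound at 1 µM in triplicate, with DMSO ≤0.5% and DHA 1 µM as controls. Exflagellation was induced in ookinete medium containing xanthurenic acid, 20 min at 24 °C, and counted by microscopy at 1000×. Inhibition ≥75% was classed active.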

With `CC(=O)OCc1cn(-c2n[nH]c(C)n2)nn1` [Compound 13d, (1-(5-methyl-1H-1,2,4-triazol-3-yl)-1H-1,2,3-triazol-4-yl)methyl acetate], in data set [1], the CC50 (as a rule, the concentration at which the toxic effect on the cells reaches its halfway point) at 72 h was at least 500 µM and the viability (commonly a per cent measure of how many cells are alive, often set against a control) at 72 h, 500 µM is 80%. In addition, the “Cytotoxicity to HepG2 cells (in words)” value in data set [2] is “non-cytotoxic; also recorded: no cytotoxicity”.
For `OC(c1cc(C(F)(F)F)nc2c(C(F)(F)F)cccc12)C1CCCCN1` (stereo not drawn) [mefloquine], in data set [3], the Plasma protein binding entry was “high plasm protein binding”.
As for `C[C@@H]1CC[C@H]2[C@@H](C)C(=O)O[C@@H]3O[C@@]4(C)CC[C@@H]1[C@]32OO4` [Artemisinin], in the data set with P. falciparum W2 clone (CC50 HepG2 divided by IC50 W2), the “SI (selectivity index)” value is reported as ≥ 23,809. Further, the IC50 (as a rule, the concentration that gives 50% inhibition) in the data set on P. falciparum W2 clone (Plasmodium falciparum, W2, 72 h, read-out: IC50 W2) was 0.021 ± 0.004 µM. Besides, in data set [1], the cytotoxic concentration (CC50) at 72 h was at least 500 µM and the viability at 72 h, 500 µM was determined as 100%. Also, the Plasma protein binding result in data set [3] was “high plasm protein binding”.
As to `CCN(CC)CCCC(C)Nc1ccnc2cc(Cl)ccc12` (stereo not drawn) [chloroquine], in data set [3], the Plasma protein binding entry was “high plasm protein binding”.
With `CC(=O)OCc1cn(-c2n[nH]c(C(F)(F)F)n2)nn1` [Compound 14d, (1-(5-(trifluoromethyl)-1H-1,2,4-triazol-3-yl)-1H-1,2,3-triazol-4-yl)methyl acetate], in data set [1], the CC50 at 72 h was at least 500 µM and the viability at 72 h, 500 µM amounted to 93.4%. For the same compound, the “Cytotoxicity to HepG2 cells (in words)” value in data set [2] is “non-cytotoxic; also recorded: no cytotoxicity”. Also, the “Potential to block malaria transmission (classification)” value in data set [4] is listed as “high potential to block malaria transmission; also recorded: strong potential to block malaria transmission”.
`COc1cc(NC(C)CCCN)c2ncccc2c1` (stereo not drawn) [primaquine]: in data set [3], the Plasma protein binding entry was “high plasm protein binding”.
